Measured values taken from ChEMBL document CHEMBL1764949, “Microbial transformation of (+)-nootkatone and the antiproliferative activity of its metabolites” (2011).
Values after ≈ are worked out from the molar mass of the structure shown.

Legend:
[1] = system: A549; test: Antiproliferative activity against human A549 cells by […]; assay type: functional; settings: read-out: ID50 (the source's name)
In short: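 A549 human lung adenocarcinoma cells grown at 37 °C, 5% CO₂ in RPMI 1640+Opti-MEM (1:1) with 5% FBS, 2 mM glutamine, penicillin/streptomycin. Plated 10⁴ cells/well 24 h before dosing. Exposed 72 h to 0.1–100 µg/ml, ethanol vehicle. Cold 50% TCA fixation at 4 °C for 1 h, 0.4% SRB stain, OD 540 nm. ID₅₀ per experiment, mean ± SD. Triplicates, 3–5 experiments.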

[2] = system: HL-60; test: Antiproliferative activity against human HL60 cells by MTT assay; assay type: functional; settings: read-out: ID50 (the source's name)
In short: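 HL-60 promyelocytic leukemia cells in suspension in RPMI 1640 with 10% FBS, 2 mM glutamine, 1 mM pyruvate, glucose, antibiotics, 37 °C, 5% CO₂. Plated 10⁴ cells/well 24 h before dosing. Exposed 72 h to 0.1–100 µg/ml, ethanol vehicle. MTT (5 mg/ml stock) added for the last 3–4 h. SDS/DMF lysis for 24 h, OD 570 nm. ID₅₀ mean ± SD. Triplicates, 3–5 experiments.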

Structure (SMILES) | IC50 [1] [µg/mL] | IC50 [2] [µg/mL]
C=C(C)[C@@H]1C[C@@H](O)C2=CC(=O)C[C@@H](C)[C@]2(C)C1 | 62.7 (≈ 268 µM) | 25.7 (≈ 110 µM)
C[C@@H]1CC(=O)C=C2[C@H](O)C[C@H]([C@@]3(C)CO3)C[C@]21C | 289 (≈ 1150 µM) | 345 (≈ 1380 µM)
C[C@@H]1CC(=O)C=C2CC[C@](O)(C(C)(O)CO)C[C@]21C (some centres undefined) | 290 (≈ 1080 µM) | 25.8 (≈ 96.1 µM)
C=C(C)[C@@H]1CCC2=CC(=O)C[C@@H](C)[C@]2(C)C1 [NOOTKATONE] | 58.4 (≈ 267 µM) | 4.27 (≈ 19.6 µM)

Further lines, results first:

IC50 [1] [µg/mL] | IC50 [2] [µg/mL] | Structure (SMILES)
167 (≈ 713 µM) | 27.6 (≈ 118 µM) | C[C@@H]1CC(=O)C=C2CC[C@@H]([C@@]3(C)CO3)C[C@]21C
36 (≈ 154 µM) | 4.4 (≈ 18.8 µM) | C=C(CO)[C@@H]1CCC2=CC(=O)C[C@@H](C)[C@]2(C)C1
325 (≈ 1290 µM) | 284 (≈ 1130 µM) | C[C@@H]1CC(=O)C=C2CC[C@@H](C(C)(O)CO)C[C@]21C (some centres undefined)
